Reference: ChEMBL document CHEMBL3297684, “Discovery of biarylaminoquinazolines as novel tubulin polymerization inhibitors” (J Med Chem, 2014)
Calls of active or inactive are those of the source. The rule behind the calls is not given here.

Tests used:
[1] = molecular target: Epidermal growth factor receptor (Homo sapiens, UniProt P00533); test: Inhibition of EGFR (unknown origin) assessed as incorporation of [32P] gamma-ATP in to myelin basic protein after 30 mins by autoradiographic analysis
[2] = molecular target: Fibroblast growth factor receptor 1 (Homo sapiens, UniProt P11362); test: Inhibition of FGFR1 (unknown origin) assessed as incorporation of [32P] gamma-ATP in to myelin basic protein after 30 mins by autoradiographic analysis
[3] = molecular target: Tyrosine-protein kinase ABL1 (Homo sapiens, UniProt P00519); test: Inhibition of Abl1 (unknown origin) assessed as incorporation of [32P] gamma-ATP in to myelin basic protein after 30 mins by autoradiographic analysis
[4] = molecular target: Proto-oncogene tyrosine-protein kinase Src (Homo sapiens, UniProt P12931); test: Inhibition of Src (unknown origin) assessed as incorporation of [32P] gamma-ATP in to myelin basic protein after 30 mins by autoradiographic analysis
[5] = Cytotoxicity against human OVCAR8 cells assessed as inhibition of cell proliferation by SRB assay; type: functional, cell-based; details: OVCAR-8
Procedure, shortened: (§1)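 Cell protein measured with sulforhodamine B. NCI/ADR-RES is isogenic with OVCAR-8 but overexpresses P-gp. Values are mean SD of at least three independent experiments.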

[6] = Cytotoxicity against human NCI-ADR-RES cells assessed as inhibition of cell proliferation by SRB assay; type: functional, cell-based; procedure, shortened: as §1
Tubulin = Tubulin (Bos taurus, UniProt Q6B856+Q862L2+Q862F3); test: Inhibition of bovine brain tubulin polymerization after 20 mins by turbidimetry analysis
Procedure, shortened: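 Electrophoretically homogeneous bovine brain tubulin at 10 μM (1.0 mg/mL) in 0.8 M monosodium glutamate, pH 6.6, with compound in 4% (v/v) DMSO. Preincubated 15 min at 30 °C without GTP, then chilled; 0.4 mM GTP added at 0 °C. Temperature raised to 30 °C and turbidity followed at 350 nm.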

[7] = Cell cycle arrest in human OVCAR8 cells assessed as increase in number of cells at G2/M phase at 1 uM after 30 mins by flow cytometry; type: functional, cell-based; details: OVCAR-8, in the assay text read “after 24 hrs” for “after 30 mins”
Procedure, shortened: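 OVCAR-8 cells grown in DMEM with 10% heat-inactivated FBS plus penicillin/streptomycin, 37 °C, 5% CO2. Exposed 24 h to 1 μM compound or drug-free medium. Fixed in 70% cold ethanol, RNase-treated (100 μg/mL, 30 min, 37 °C), stained with propidium iodide (100 μg/mL, 30 min, room temperature). 10 000 events per sample read by flow cytometry for G2/M fraction.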

A-431 = test: Cytotoxicity against human A431 cells assessed as reduction in cell viability after 68 hrs by MTT assay; type: functional, cell-based; details: A-431, 68 h

Chain of Fibroblast growth factor receptor 1 (P11362 whole entry): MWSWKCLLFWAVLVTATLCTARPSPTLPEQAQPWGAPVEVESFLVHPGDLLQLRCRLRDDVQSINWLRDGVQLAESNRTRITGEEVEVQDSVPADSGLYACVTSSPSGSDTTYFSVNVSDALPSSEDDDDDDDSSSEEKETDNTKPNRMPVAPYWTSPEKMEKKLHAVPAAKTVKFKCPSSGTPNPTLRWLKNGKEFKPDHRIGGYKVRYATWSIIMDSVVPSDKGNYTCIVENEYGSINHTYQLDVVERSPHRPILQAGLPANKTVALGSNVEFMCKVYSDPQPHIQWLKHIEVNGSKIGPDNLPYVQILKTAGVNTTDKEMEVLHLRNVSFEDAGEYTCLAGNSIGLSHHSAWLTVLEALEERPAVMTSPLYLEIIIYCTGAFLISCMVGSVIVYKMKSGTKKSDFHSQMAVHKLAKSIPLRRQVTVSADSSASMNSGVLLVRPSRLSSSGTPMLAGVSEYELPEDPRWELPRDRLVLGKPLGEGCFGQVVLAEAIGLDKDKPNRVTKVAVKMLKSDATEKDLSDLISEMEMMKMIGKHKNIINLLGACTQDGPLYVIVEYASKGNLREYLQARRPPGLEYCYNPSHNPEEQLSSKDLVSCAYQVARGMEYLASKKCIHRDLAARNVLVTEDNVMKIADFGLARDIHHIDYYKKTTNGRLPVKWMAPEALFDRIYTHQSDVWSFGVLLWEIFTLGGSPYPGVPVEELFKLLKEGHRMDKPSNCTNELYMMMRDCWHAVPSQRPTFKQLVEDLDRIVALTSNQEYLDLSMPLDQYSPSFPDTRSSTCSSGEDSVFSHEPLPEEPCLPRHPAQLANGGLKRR
Chain of Tyrosine-protein kinase ABL1 (P00519 whole entry): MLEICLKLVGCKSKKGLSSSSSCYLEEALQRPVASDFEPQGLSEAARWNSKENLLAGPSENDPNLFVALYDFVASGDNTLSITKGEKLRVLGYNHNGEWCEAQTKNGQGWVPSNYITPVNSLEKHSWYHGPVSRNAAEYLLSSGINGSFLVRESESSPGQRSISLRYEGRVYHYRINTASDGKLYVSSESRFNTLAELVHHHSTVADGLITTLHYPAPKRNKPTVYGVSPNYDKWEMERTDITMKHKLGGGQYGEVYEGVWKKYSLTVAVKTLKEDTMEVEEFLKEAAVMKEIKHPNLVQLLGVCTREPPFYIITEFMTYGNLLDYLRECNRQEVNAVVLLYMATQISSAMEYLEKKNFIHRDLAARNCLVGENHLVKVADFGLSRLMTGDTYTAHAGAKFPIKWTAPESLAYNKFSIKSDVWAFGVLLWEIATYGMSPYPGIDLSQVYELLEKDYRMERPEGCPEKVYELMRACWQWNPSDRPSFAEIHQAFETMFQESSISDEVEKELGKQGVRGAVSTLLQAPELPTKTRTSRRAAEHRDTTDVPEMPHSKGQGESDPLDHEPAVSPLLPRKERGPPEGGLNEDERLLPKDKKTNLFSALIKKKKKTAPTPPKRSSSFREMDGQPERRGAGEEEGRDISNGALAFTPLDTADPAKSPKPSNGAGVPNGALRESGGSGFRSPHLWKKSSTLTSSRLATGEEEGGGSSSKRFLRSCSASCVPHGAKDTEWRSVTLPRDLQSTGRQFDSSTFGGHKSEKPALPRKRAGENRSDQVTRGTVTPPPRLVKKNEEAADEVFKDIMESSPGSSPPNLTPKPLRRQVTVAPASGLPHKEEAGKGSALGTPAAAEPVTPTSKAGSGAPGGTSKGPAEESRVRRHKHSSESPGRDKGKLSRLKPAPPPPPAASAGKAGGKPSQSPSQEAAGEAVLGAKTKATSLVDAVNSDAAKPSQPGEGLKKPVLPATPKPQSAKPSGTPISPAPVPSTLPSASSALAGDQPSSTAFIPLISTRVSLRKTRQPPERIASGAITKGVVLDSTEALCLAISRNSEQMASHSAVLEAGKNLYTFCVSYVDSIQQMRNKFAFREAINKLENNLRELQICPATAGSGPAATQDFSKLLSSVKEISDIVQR
Chain of Epidermal growth factor receptor (P00533 whole entry): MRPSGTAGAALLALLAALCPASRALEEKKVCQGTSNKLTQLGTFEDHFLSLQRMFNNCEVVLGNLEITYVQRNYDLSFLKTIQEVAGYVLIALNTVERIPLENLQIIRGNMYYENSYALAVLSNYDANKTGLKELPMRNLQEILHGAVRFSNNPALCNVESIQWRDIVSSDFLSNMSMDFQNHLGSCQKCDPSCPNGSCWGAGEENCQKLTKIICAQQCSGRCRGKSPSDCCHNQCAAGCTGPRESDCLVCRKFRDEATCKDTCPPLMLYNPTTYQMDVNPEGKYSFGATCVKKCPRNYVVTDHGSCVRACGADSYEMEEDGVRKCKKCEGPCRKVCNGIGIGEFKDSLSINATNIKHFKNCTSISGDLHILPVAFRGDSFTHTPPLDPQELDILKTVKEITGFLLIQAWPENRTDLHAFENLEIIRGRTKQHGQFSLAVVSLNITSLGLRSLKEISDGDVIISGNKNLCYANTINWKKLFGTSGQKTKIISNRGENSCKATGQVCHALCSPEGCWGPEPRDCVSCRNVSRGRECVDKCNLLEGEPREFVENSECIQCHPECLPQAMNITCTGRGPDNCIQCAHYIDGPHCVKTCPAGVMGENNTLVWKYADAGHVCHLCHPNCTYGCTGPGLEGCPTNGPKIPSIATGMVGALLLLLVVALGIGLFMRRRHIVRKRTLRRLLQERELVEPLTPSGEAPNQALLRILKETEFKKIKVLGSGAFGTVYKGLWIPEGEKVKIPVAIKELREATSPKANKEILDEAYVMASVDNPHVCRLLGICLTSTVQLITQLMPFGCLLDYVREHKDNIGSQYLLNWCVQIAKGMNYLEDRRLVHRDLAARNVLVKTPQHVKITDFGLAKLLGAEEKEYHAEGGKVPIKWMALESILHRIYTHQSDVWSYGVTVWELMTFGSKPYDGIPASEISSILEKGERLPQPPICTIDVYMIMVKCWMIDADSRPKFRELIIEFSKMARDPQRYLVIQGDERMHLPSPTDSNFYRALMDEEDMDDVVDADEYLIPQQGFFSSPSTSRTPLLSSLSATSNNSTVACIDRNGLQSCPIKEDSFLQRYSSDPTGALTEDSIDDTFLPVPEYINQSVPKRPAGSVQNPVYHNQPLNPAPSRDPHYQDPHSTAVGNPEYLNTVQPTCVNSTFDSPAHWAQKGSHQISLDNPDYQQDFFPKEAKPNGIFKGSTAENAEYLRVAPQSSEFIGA
Chain of Proto-oncogene tyrosine-protein kinase Src (P12931 2-536 limits assumed): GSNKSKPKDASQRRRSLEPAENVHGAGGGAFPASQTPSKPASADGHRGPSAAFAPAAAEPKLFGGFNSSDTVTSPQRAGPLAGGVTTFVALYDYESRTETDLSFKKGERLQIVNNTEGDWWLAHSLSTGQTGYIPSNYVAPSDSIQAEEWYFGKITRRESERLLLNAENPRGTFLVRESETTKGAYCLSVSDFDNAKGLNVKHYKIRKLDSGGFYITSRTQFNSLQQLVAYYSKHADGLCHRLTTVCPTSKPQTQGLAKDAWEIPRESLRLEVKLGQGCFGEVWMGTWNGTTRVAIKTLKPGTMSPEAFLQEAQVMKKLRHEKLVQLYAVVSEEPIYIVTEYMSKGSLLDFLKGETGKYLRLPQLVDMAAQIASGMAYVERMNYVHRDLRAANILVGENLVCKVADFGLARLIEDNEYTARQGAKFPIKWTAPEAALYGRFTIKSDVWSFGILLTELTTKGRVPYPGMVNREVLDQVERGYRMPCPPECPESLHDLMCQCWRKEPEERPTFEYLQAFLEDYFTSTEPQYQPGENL

CC(=O)O[C@H]1C(=O)[C@@]2(C)[C@H]([C@H](OC(=O)c3ccccc3)[C@]3(O)C[C@H](OC(=O)[C@H](O)[C@@H](NC(=O)c4ccccc4)c4ccccc4)C(C)=C1C3(C)C)[C@]1(OC(C)=O)CO[C@@H]1C[C@@H]2O [PACLITAXEL]
IC50 [1]: > 10 µM | IC50 [2]: > 10 µM | IC50 [3]: > 10 µM | IC50 [4]: > 10 µM | EC50 [5]: 0.018 µM | EC50 [6]: 0.013 µM

COc1ccc(/C=C\c2cc(OC)c(OC)c(OC)c2)cc1O [COMBRETASTATIN A4]
IC50 [1]: > 10 µM | IC50 [2]: > 10 µM | IC50 [3]: > 10 µM | IC50 [4]: > 10 µM | EC50 [5]: 0.0055 µM | EC50 [6]: 5 µM

c1ccc(-c2ccnc(Nc3ncnc4cc5c(cc34)OCCO5)n2)cc1
IC50 [1]: > 10 µM | IC50 [2]: > 10 µM | IC50 [3]: > 10 µM | IC50 [4]: > 10 µM | IC50 (Tubulin): > 20 µM

Cl.c1cc(Nc2ncnc3cc4c(cc23)OCCO4)cc(-c2ccc[nH]2)c1
IC50 [1]: > 10 µM | IC50 [2]: > 10 µM | IC50 [3]: > 10 µM | IC50 [4]: > 10 µM | IC50 (Tubulin): 3 µM | EC50 [5]: 4 µM | EC50 [6]: 3.6 µM

Cl.c1ccc(-c2cccc(Nc3ncnc4cc5c(cc34)OCCO5)c2)nc1
IC50 [1]: > 10 µM | IC50 [2]: > 10 µM | IC50 [3]: > 10 µM | IC50 [4]: > 10 µM | IC50 (Tubulin): 3.2 µM

c1ccc(-c2cccc(Nc3ncnc4cc5c(cc34)OCCO5)c2)cc1
IC50 (Tubulin): 4 µM | EC50 [5]: 0.5 µM

c1ccc(-c2cccc(Nc3ncnc4cc5c(cc34)OCO5)c2)cc1
IC50 (Tubulin): 1.1 µM | EC50 [5]: 0.03 µM | Activity [7]: Active

c1ccc(-c2cccc(Nc3ncnc4cc5c(cc34)OCCCO5)c2)cc1
IC50 (Tubulin): 2.3 µM | EC50 [5]: 0.55 µM | EC50 (A-431): 0.66 µM

c1ccc(-c2csc(Nc3ncnc4cc5c(cc34)OCCO5)n2)cc1
IC50 [1]: > 10 µM | IC50 [2]: > 10 µM | IC50 [3]: > 10 µM | IC50 [4]: > 10 µM | IC50 (Tubulin): > 20 µM

Cl.c1cc(Nc2ncnc3cc4c(cc23)OCCO4)cc(-c2ccco2)c1
IC50 [1]: > 10 µM | IC50 [2]: > 10 µM | IC50 [3]: > 10 µM | IC50 [4]: > 10 µM | IC50 (Tubulin): 12 µM

COc1cc2ncnc(Nc3cccc(-c4ccccc4)c3)c2cc1OC
IC50 [1]: > 10 µM | IC50 [2]: > 10 µM | IC50 [3]: > 10 µM | IC50 [4]: > 10 µM | IC50 (Tubulin): > 20 µM

Cl.c1cc(Nc2ncnc3cc4c(cc23)OCCO4)cc(-c2cccs2)c1
IC50 [1]: > 10 µM | IC50 [2]: > 10 µM | IC50 [3]: > 10 µM | IC50 [4]: > 10 µM | IC50 (Tubulin): 1.2 µM | EC50 [5]: 0.01 µM | EC50 [6]: 0.004 µM | Activity [7]: Active
